Test results from ChEMBL document CHEMBL1147377, “Knerachelins A and B, antibacterial phenylacylphenols from Knema furfuracea” (1993).
Converted amounts (≈) assume the structure as drawn. The source made the active and inactive calls. The rule behind the calls is not given here.

Columns and labels:
[1] = system: Klebsiella pneumoniae; experiment: Antibacterial activity against Klebsiella pneumoniae IP 7824 caroli after 24 hrs by agar dilution method; type: functional
Procedure, shortened: (§1)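 MIC by microplate titration in agar medium (agar dilution). Compounds dissolved in DMSO. Incubation at 37° for 24 h (the 24 h/37° conditions are stated for the bioguiding agar diffusion test against S. aureus 209 P).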

[2] = system: Streptococcus; experiment: Antibacterial activity against Streptococcus A Dig 7 after 24 hrs by agar dilution method; type: functional; procedure, shortened: as §1
[3] = system: Staphylococcus aureus; experiment: Antibacterial activity against Staphylococcus aureus Duc after 24 hrs by agar dilution method; type: functional; procedure, shortened: as §1
[4] = system: Streptococcus pneumoniae; experiment: Antibacterial activity against Streptococcus pneumoniae 4314-03 after 24 hrs by agar dilution method; type: functional; procedure, shortened: as §1
[5] = system: Staphylococcus aureus; experiment: Antibacterial activity against Staphylococcus aureus ATCC 25923 after 24 hrs by agar dilution method; type: functional; conditions: ATCC 25923, 24 h; procedure, shortened: as §1
[6] = system: Streptococcus pneumoniae; experiment: Antibacterial activity against Streptococcus pneumoniae 6176-23F after 24 hrs by agar dilution method; type: functional; procedure, shortened: as §1
[7] = system: Staphylococcus aureus; experiment: Antibacterial activity against Staphylococcus aureus IP 8203 after 24 hrs by agar dilution method; type: functional; procedure, shortened: as §1
[8] = system: Serratia marcescens; experiment: Antibacterial activity against Serratia marcescens Guilpin 759 after 24 hrs by agar dilution method; type: functional; procedure, shortened: as §1
[9] = system: Klebsiella aerogenes; experiment: Antibacterial activity against Enterobacter aerogenes HM12 after 24 hrs by agar dilution method; type: functional; procedure, shortened: as §1
[10] = system: Escherichia coli; experiment: Antibacterial activity against Escherichia coli V 2019 after 24 hrs by agar dilution method; type: functional; procedure, shortened: as §1
[11] = system: Nucleic Acid; experiment: Induction of phiX174 replicative form 1 template DNA cleavage at 48 ug after 1 hr by propidium iodide staining; type: nucleic-acid assay
Procedure, shortened: (§2)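 Reaction at pH 7.5, 15 µl final, with 50 mM sodium cacodylate, 100 ng ΦX174 RF I DNA and CuSO4 120 µM plus sample (24 or 48 µg). Incubated 1 h at 25°, stopped with EDTA. Run on 0.8% agarose at 80 V for 1.5 h in Tris-borate pH 8.0. Stained with propidium iodide 0.5 µg/ml; form II DNA scored.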

[12] = system: Streptococcus pneumoniae; experiment: Antibacterial activity against Streptococcus pneumoniae 6254.013 after 24 hrs by agar dilution method; type: functional; procedure, shortened: as §1
[13] = system: Staphylococcus aureus; experiment: Antibacterial activity against Staphylococcus aureus Duchaussoy after 24 hrs by agar dilution method; type: functional; procedure, shortened: as §1
[14] = system: Enterococcus faecalis; experiment: Antibacterial activity against Enterococcus faecalis ATCC 29212 after 24 hrs by agar dilution method; type: functional; conditions: ATCC 29212, 24 h; procedure, shortened: as §1
[15] = system: Staphylococcus aureus; experiment: Antibacterial activity against Staphylococcus aureus V. de G. 26109 after 24 hrs by agar dilution method; type: functional; procedure, shortened: as §1
[16] = system: Salmonella typhimurium; experiment: Antibacterial activity against Salmonella Typhimurium IPL after 24 hrs by agar dilution method; type: functional, Salmonella enterica subsp. enterica serovar Typhimurium; conditions: Salmonella enterica; procedure, shortened: as §1
[17] = system: Enterococcus faecium; experiment: Antibacterial activity against Enterococcus faecium ATCC 19581 after 24 hrs by agar dilution method; type: functional; conditions: ATCC 19581, 24 h; procedure, shortened: as §1
[18] = system: Pseudomonas aeruginosa; experiment: Antibacterial activity against Pseudomonas aeruginosa IPA 237 after 24 hrs by agar dilution method; type: functional; procedure, shortened: as §1
[19] = system: Staphylococcus aureus; experiment: Antibacterial activity against Staphylococcus aureus 209P ATCC 6538 after 24 hrs by agar dilution method; type: functional; procedure, shortened: as §1
[20] = system: Escherichia coli; experiment: Antibacterial activity against Escherichia coli NIHJ-JC2 after 24 hrs by agar dilution method; type: functional; procedure, shortened: as §1
[21] = system: Nucleic Acid; experiment: Induction of phiX174 replicative form 1 template DNA cleavage at 24 ug after 1 hr by propidium iodide staining; type: nucleic-acid assay; procedure, shortened: as §2

COc1cc(O)c(C(=O)CCCCc2ccccc2)c(O)c1 [KNERACHELIN A]
MIC [1]: > 128 µg/mL
MIC [2]: 8 µg/mL (≈ 26.6 µM)
MIC [3]: 8 µg/mL (≈ 26.6 µM)
MIC [4]: 8 µg/mL (≈ 26.6 µM)
MIC [5]: 8 µg/mL (≈ 26.6 µM)
MIC [6]: 8 µg/mL (≈ 26.6 µM)
MIC [7]: 8 µg/mL (≈ 26.6 µM)
MIC [8]: > 128 µg/mL
MIC [9]: > 128 µg/mL
MIC [10]: > 128 µg/mL
Activity [11]: inactive
MIC [12]: 8 µg/mL (≈ 26.6 µM)
MIC [13]: 8 µg/mL (≈ 26.6 µM)
MIC [14]: 32 µg/mL (≈ 107 µM)
MIC [15]: 8 µg/mL (≈ 26.6 µM)
MIC [16]: > 128 µg/mL
MIC [17]: 32 µg/mL (≈ 107 µM)
MIC [18]: > 128 µg/mL
MIC [19]: 8 µg/mL (≈ 26.6 µM)
MIC [20]: > 128 µg/mL

O=C(CCCCc1ccccc1)c1c(O)cccc1O [KNERACHELIN B]
MIC [1]: > 128 µg/mL
MIC [2]: 4 µg/mL (≈ 14.8 µM)
MIC [3]: 4 µg/mL (≈ 14.8 µM)
MIC [4]: 8 µg/mL (≈ 29.6 µM)
MIC [5]: 4 µg/mL (≈ 14.8 µM)
MIC [6]: 8 µg/mL (≈ 29.6 µM)
Activity [21]: inactive
MIC [7]: 4 µg/mL (≈ 14.8 µM)
MIC [8]: > 128 µg/mL
MIC [9]: > 128 µg/mL
MIC [10]: > 128 µg/mL
MIC [12]: 8 µg/mL (≈ 29.6 µM)
MIC [13]: 4 µg/mL (≈ 14.8 µM)
MIC [14]: 16 µg/mL (≈ 59.2 µM)
MIC [15]: 4 µg/mL (≈ 14.8 µM)
MIC [16]: > 128 µg/mL
MIC [17]: 16 µg/mL (≈ 59.2 µM)
MIC [18]: > 128 µg/mL
MIC [19]: 4 µg/mL (≈ 14.8 µM)
MIC [20]: > 128 µg/mL
